{"source": "ChEMBL document CHEMBL5143731", "about": "“N-Acylamino Saccharin as an Emerging Cysteine-Directed Covalent Warhead and Its Application in the Identification of Novel FBPase Inhibitors toward Glucose Reduction” (J Med Chem, 2022)", "key": {"[1]": {"assay": "Half life of the compound in DMSO", "type": "physicochemical", "in_short": "(§1)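 Electrophile (20 μmol) incubated at 37 °C either in pH 7.4 buffer, or in DMSO-d6/D2O (5:1), with or without glutathione. Decay followed by 1H NMR kinetics. First-order rate constant kpseudo-1st taken from ln[electrophile] versus time; t1/2 = 0.693/(60×k), in min.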"}, "[2]": {"assay": "Half life of the compound in GSH", "type": "physicochemical", "conditions": "GSH (glutathione)", "in_short": "as §1"}, "[3]": {"biological_target": "Epidermal growth factor receptor (Homo sapiens) (UniProt P00533)", "sequence (P00533 whole entry)": "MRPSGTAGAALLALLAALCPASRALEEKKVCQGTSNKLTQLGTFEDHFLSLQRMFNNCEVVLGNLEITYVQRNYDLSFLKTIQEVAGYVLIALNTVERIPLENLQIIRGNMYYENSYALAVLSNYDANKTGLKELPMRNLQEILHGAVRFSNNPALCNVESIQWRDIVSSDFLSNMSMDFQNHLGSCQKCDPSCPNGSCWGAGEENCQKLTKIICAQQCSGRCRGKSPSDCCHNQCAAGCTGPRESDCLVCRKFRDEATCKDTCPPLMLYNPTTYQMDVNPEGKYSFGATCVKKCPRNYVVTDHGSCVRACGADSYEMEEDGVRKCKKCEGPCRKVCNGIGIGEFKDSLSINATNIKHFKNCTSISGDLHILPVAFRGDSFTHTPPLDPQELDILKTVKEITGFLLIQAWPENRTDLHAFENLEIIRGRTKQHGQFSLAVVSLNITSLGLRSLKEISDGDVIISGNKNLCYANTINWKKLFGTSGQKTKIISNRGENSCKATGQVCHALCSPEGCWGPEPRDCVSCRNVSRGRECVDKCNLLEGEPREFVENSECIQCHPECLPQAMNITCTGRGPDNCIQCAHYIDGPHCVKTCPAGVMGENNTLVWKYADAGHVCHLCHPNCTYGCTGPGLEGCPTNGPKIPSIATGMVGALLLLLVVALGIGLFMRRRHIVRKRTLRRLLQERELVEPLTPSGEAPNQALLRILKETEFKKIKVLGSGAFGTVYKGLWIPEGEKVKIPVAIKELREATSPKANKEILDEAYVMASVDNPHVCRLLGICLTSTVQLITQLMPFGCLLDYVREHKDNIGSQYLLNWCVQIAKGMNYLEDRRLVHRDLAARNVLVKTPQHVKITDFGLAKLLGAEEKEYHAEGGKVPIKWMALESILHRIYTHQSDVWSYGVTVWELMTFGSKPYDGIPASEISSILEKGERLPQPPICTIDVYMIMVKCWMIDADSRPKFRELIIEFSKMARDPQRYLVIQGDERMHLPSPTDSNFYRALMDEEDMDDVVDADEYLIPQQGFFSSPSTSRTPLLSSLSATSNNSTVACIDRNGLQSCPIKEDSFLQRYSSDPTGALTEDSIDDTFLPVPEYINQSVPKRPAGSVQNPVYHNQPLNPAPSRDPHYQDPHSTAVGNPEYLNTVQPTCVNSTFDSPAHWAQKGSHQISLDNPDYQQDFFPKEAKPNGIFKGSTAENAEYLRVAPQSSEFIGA", "assay": "Inhibition of EGFR (unknown origin) at 300 uM measured after 40 mins in presence of ATP by luminescence assay relative to control", "in_short": "(§2)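 Kinase reaction (50 μL): 40 mM Tris pH 7.4, 10 mM MgCl2, 0.1 mg/mL BSA, 1 mM DTT, 10 μM ATP, kinase and substrate, with 1% final DMSO. Run 40 min at 30 °C. Residual ATP read by Kinase-Glo Plus luminescence, inversely related to kinase activity.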"}, "Homo sapiens [4]": {"species_on_record": "Homo sapiens", "assay": "Selectivity ratio of IC50 for human FBPase to IC50 for recombinant ALDOA (unknown origin)", "in_short": "(§3)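 Aldolase (ALDOA/B/C) IC50 by NADH-coupled assay: enzyme plus serial compound dilutions, 0.41 mM NADH and TPI in 0.1 M Tris pH 7.4/0.2 M K-acetate, 3 min at 37 °C. Started with FBP and […], A340 read every 30 s for 6 min. Ratios against the FBPase IC50 from malachite green phosphate assay (620 nm).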"}, "Homo sapiens [5]": {"species_on_record": "Homo sapiens", "assay": "Selectivity ratio of IC50 for human FBPase to IC50 for recombinant ALDOB (unknown origin)", "in_short": "as §3"}, "Homo sapiens [6]": {"species_on_record": "Homo sapiens", "assay": "Selectivity ratio of IC50 for human FBPase to IC50 for recombinant ALDOC (unknown origin)", "in_short": "as §3"}, "Homo sapiens [7]": {"species_on_record": "Homo sapiens", "assay": "Selectivity ratio of IC50 for human FBPase to IC50 for human GAPDH", "in_short": "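Recombinant human GAPDH (His-tag, E. coli; 0.1 mg/mL final) preincubated 30 min with compound in 10 mM sodium pyrophosphate pH 8.5 at 37 °C. Started with arsenate, 4 mM NAD+ and 12 mM G3P; A340 at 4 min. Ratio taken against FBPase IC50 from the malachite green phosphate-release assay.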"}, "[8]": {"biological_target": "Tyrosine-protein kinase BTK (Homo sapiens) (UniProt Q06187)", "sequence (Q06187 whole entry)": "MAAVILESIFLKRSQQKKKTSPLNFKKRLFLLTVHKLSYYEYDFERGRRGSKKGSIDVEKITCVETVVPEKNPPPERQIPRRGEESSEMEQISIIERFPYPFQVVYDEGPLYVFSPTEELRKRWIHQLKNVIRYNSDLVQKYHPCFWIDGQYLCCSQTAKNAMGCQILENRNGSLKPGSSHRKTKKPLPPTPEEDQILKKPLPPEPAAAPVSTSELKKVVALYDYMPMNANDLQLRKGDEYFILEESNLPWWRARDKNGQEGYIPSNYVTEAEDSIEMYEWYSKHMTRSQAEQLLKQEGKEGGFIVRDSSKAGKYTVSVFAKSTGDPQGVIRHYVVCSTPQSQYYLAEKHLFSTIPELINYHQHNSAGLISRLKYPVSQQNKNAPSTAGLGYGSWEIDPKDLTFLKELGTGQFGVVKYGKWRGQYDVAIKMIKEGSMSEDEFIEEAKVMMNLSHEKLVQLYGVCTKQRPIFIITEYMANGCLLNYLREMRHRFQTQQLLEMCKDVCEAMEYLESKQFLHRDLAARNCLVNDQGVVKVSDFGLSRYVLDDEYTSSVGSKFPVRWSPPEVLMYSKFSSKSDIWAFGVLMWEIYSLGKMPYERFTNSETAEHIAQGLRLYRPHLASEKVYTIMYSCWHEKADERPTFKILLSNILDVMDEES", "assay": "Inhibition of BTK (unknown origin) at 300 uM measured after 40 mins in presence of ATP by luminescence assay relative to control", "in_short": "as §2"}, "Mus musculus [9]": {"test_system": "Mus musculus", "assay": "Hypoglycemic activity in ICR mouse assessed as glucose lowering effect at 30 mg/kg, ip measured after 2 to 6 hrs", "type": "functional, organism-based", "conditions": "time 2-6 hrs", "in_short": "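Fasted (12 h) male ICR mice received one intraperitoneal dose in 10% ricinus oil/water vehicle; metformin 250 mg/kg served as control. Food was withheld. Tail blood glucose was read by glucometer at 0, 1, 2, 4 and 6 h.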"}, "Mus musculus [10]": {"test_system": "Mus musculus", "assay": "Hypoglycemic activity in 12 hrs fasted ICR mouse assessed as reduction in blood glucose AUC (0 to 6 hrs) at 10 mg/kg, ip measured after 6 hrs", "type": "functional", "design": "scale not given: the % may be the effect or the level left", "in_short": "(§4)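 Male ICR mice (n = 4 per group), fasted 12 h with food withheld throughout. Single ip dose in 10% ricinus oil in water; vehicle and metformin 250 mg/kg as controls. Tail-vein glucose by glucometer at 0, 1, 2, 4 and 6 h; AUC over 0−6 h calculated.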"}, "Mus musculus [11]": {"test_system": "Mus musculus", "assay": "Hypoglycemic activity in 12 hrs fasted ICR mouse assessed as reduction in blood glucose AUC (0 to 6 hrs) at 30 mg/kg, ip measured after 6 hrs", "type": "functional", "design": "scale not given: the % may be the effect or the level left", "in_short": "as §4"}, "Mus musculus [12]": {"test_system": "Mus musculus", "assay": "Hypoglycemic activity in 12 hrs fasted ICR mouse assessed as reduction in blood glucose AUC (0 to 2 hrs) at 10 mg/kg, ip measured after 2 hrs", "type": "functional", "design": "scale not given: the % may be the effect or the level left", "in_short": "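OGTT: 12 h-fasted ICR mice (n = 6 per group) dosed ip (10 or 30 mg/kg in 10% ricinus oil/water), with vehicle and metformin 250 mg/kg controls, 1 h before oral glucose 2 g/kg. Tail blood glucose by glucometer at 0, 0.25, 0.5, 1, 1.5 and 2 h; AUC 0−2 h computed. Food withheld.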"}, "[13]": {"biological_target": "T1, Fructose-1,6-bisphosphatase 1 (Homo sapiens) (UniProt P09467)", "T1 sequence (whole entry)": "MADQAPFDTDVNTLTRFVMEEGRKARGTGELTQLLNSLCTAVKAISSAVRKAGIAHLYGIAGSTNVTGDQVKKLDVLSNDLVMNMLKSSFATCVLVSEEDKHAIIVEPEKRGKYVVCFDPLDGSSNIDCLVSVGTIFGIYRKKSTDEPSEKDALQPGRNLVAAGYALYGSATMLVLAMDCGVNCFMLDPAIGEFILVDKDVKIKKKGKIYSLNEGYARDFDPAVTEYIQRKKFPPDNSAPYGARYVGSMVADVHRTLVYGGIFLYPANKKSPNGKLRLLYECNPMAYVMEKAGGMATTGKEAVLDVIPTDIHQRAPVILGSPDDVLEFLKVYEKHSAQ", "assay": "Inhibition of human FBPase in ICR mouse serum starved primary hepatocytes assessed as glucose lowering effect", "type": "cell-based", "conditions": "Hepatocyte, dose 50-300 µM", "in_short": "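Primary mouse hepatocytes serum-starved overnight, then exposed in DMEM for 6 h to test compounds (50−300 μM), metformin 1 mM or saccharin 50 or 100 μM. Gluconeogenesis assessed as glucose in the culture medium. Mean ± SEM reported, Student's t-test versus vehicle.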"}, "Hepatocyte": {"test_system": "Hepatocyte", "assay": "Cytotoxicity in ICR mouse serum starved primary hepatocytes assessed as reduction in cell viability at 50 to 300 uM", "type": "toxicity, cell-based", "conditions": "dose 50-300 µM"}, "[14]": {"assay": "Drug uptake in 12 hrs fasted ICR mouse assessed as plasma concentration at 30 mg/kg, ip measured after 6 hrs by LC-MS/MS analysis", "type": "ADME, organism-based", "conditions": "in vivo", "in_short": "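Plasma levels of parent and of released saccharin followed over 0−24 h after a single 30 mg/kg ip dose to 12 h-fasted male ICR mice. Plasma was obtained from K2EDTA blood (4 °C spin, stored at −70 °C) and measured by LC−MS/MS.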"}, "Mus musculus [15]": {"test_system": "Mus musculus", "assay": "Hypoglycemic activity in ICR mouse assessed as improvement in glucose tolerance at 10 to 30 mg/kg, ip administered 1 hr prior to oral glucose at 2 g/kg and measured after 0.25 hr by OGTT", "conditions": "dose 10-30 mg/kg"}}, "note": "Calls of active or inactive are those of the source. The calls are words filed in the database; no cut-off is given here.", "data": [{"smiles": "O=C(NCc1ccccc1)N1C(=O)c2ccccc2S1(=O)=O", "values": [{"measurement": "half-life", "setting": "[1]", "value": "> 167", "unit": "h"}, {"measurement": "half-life", "setting": "[2]", "value": 1.02, "unit": "h"}, {"measurement": "inhibition", "setting": "[3]", "value": "< 50", "unit": "%"}, {"measurement": "Ratio IC50", "setting": "Homo sapiens [4]", "value": "> 25"}, {"measurement": "Ratio IC50", "setting": "Homo sapiens [5]", "value": "> 25"}, {"measurement": "Ratio IC50", "setting": "Homo sapiens [6]", "value": "> 25"}, {"measurement": "Ratio IC50", "setting": "Homo sapiens [7]", "value": "> 25"}, {"measurement": "inhibition", "setting": "[8]", "value": "< 50", "unit": "%"}, {"measurement": "Activity", "setting": "Mus musculus [9]", "value": "Active"}, {"measurement": "Activity", "setting": "Mus musculus [10]", "value": 15.3, "unit": "%"}, {"measurement": "Activity", "setting": "Mus musculus [11]", "value": 42.4, "unit": "%"}, {"measurement": "Activity", "setting": "Mus musculus [12]", "value": 20.2, "unit": "%"}, {"measurement": "inhibition", "setting": "[13]", "value": "Active"}, {"measurement": "Activity", "setting": "Hepatocyte", "value": "Non-Toxic"}, {"measurement": "Cp", "setting": "[14]", "value": "Active"}, {"measurement": "Activity", "setting": "Mus musculus [15]", "value": "Active"}]}]}
